Experimental data from ChEMBL document CHEMBL2311305, “Antiproliferative potency of novel benzofuran-2-carboxamides on tumour cell lines: cell death mechanisms and determination of crystal structure” (Eur J Med Chem, 2013).
The source made the active and inactive calls. The calls are words filed in the database; no cut-off is given here.

What was measured:
SW-620 [1] = experiment: Cytotoxicity against human SW620 cells after 72 hrs by MTT assay; format: functional, cell-based; details: for IC50: Homo sapiens, SW-620, 72 h
Method in brief: (§1)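 Cells seeded at 3000-6000 per well on day 0, according to cell line doubling time. Compound added in five 10-fold dilutions, 72-h incubation, then MTT colorimetric read-out. Absorbances converted to percentage growth by NCI formulae. IC50 obtained by linear regression between the concentrations bracketing PG 50; ">100" assigned when no concentration reaches it. Quadruplicate points, three independent experiments.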

SW-620 [2] = experiment: Induction of apoptosis in human SW620 cells assessed as caspase9 activation at 10 uM after 24 to 48 hrs by caspase protease assay; format: functional, cell-based
Method in brief: (§2)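 Compound at 5 µM on SK-BR-3 and 10 µM on SW620. Cells harvested after 24 and 48 h, washed in PBS, lysed 10 min on ice, centrifuged. Lysate diluted to 3 mg/mL protein and mixed with DTT-containing reaction buffer and caspase-3, -8 or -9 substrate. Incubated 90 min at 37 °C in the dark. Absorbance read at 405 nm, duplicates, compared with untreated control.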

SW-620 [3] = experiment: Induction of cell cycle arrest in human SW620 cells assessed as G2/M phase cells at 10 uM after 48 hrs by PI-staining based flow cytometric analysis (reference value: 8.9 +/- 0.4%); format: functional
WI-38 = experiment: Cytotoxicity against human WI38 cells after 72 hrs by MTT assay; format: cell-based; details: Homo sapiens, WI-38, 72 h; method in brief: as §1
MCF7 = experiment: Cytotoxicity against human MCF7 cells after 72 hrs by MTT assay; format: functional, cell-based; details: Homo sapiens, MCF7, 72 h; method in brief: as §1
SW-620 [4] = experiment: Induction of cell cycle arrest in human SW620 cells assessed as S phase cells at 5 uM after 24 hrs by PI-staining based flow cytometric analysis (reference value: 41.1 +/- 0.8%); format: functional
SW-620 [5] = experiment: Induction of cell cycle arrest in human SW620 cells assessed as G2/M phase cells at 10 uM after 24 hrs by PI-staining based flow cytometric analysis (reference value: 12.6 +/- 1%); format: functional
SW-620 [6] = experiment: Induction of cell cycle arrest in human SW620 cells assessed as subG1 phase cells at 10 uM after 48 hrs by PI-staining based flow cytometric analysis (reference value: 8.5 +/- 2.1%); format: functional
SW-620 [7] = experiment: Induction of cell cycle arrest in human SW620 cells assessed as S phase cells at 5 uM after 48 hrs by PI-staining based flow cytometric analysis (reference value: 39.9 +/- 0.5%); format: functional
SW-620 [8] = experiment: Induction of cell cycle arrest in human SW620 cells assessed as G1 phase cells at 10 uM after 24 hrs by PI-staining based flow cytometric analysis (reference value: 46.3 +/- 1.8%); format: functional
SW-620 [9] = experiment: Induction of cell cycle arrest in human SW620 cells assessed as subG1 phase cells at 5 uM after 48 hrs by PI-staining based flow cytometric analysis (reference value: 8.5 +/- 2.1%); format: functional
SW-620 [10] = experiment: Induction of cell cycle arrest in human SW620 cells assessed as G2/M phase cells at 5 uM after 48 hrs by PI-staining based flow cytometric analysis (reference value: 8.9 +/- 0.4%); format: functional
SW-620 [11] = experiment: Induction of mitotic catastrophe in human SW620 cells assessed as accumulation of G2/M phase cells at 5 to 10 uM after 24 to 48 hrs by PI-staining based flow cytometric analysis relative to control; format: functional, cell-based
SW-620 [12] = experiment: Induction of cell cycle arrest in human SW620 cells assessed as S phase cells at 10 uM after 48 hrs by PI-staining based flow cytometric analysis (reference value: 39.9 +/- 0.5%); format: functional
SK-BR-3 = experiment: Cytotoxicity against human SKBR3 cells after 72 hrs by MTT assay; format: functional, cell-based; details: SK-BR-3, 72 h; method in brief: as §1
SW-620 [13] = experiment: Induction of cell cycle arrest in human SW620 cells assessed as G1 phase cells at 10 uM after 48 hrs by PI-staining based flow cytometric analysis (reference value: 51.1 +/- 2.5%); format: functional
SW-620 [14] = experiment: Induction of cell cycle arrest in human SW620 cells assessed as S phase cells at 10 uM after 24 hrs by PI-staining based flow cytometric analysis (reference value: 41.1 +/- 0.8%); format: functional
MIA PaCa-2 = experiment: Cytotoxicity against human MIAPaCa2 cells after 72 hrs by MTT assay; format: functional, cell-based; details: Homo sapiens, MIA PaCa-2, 72 h; method in brief: as §1
SW-620 [15] = experiment: Induction of apoptosis in human SW620 cells assessed as caspase3 activation at 10 uM after 24 to 48 hrs by caspase protease assay; format: functional, cell-based; method in brief: as §2
SW-620 [16] = experiment: Induction of cell cycle arrest in human SW620 cells assessed as G1 phase cells at 5 uM after 24 hrs by PI-staining based flow cytometric analysis (reference value: 46.3 +/- 1.8%); format: functional
SW-620 [17] = experiment: Induction of cell cycle arrest in human SW620 cells assessed as subG1 phase cells at 10 uM after 24 hrs by PI-staining based flow cytometric analysis (reference value: 6.9 +/- 2.1%); format: functional
SW-620 [18] = experiment: Induction of cell cycle arrest in human SW620 cells assessed as G2/M phase cells at 5 uM after 24 hrs by PI-staining based flow cytometric analysis (reference value: 12.6 +/- 1%); format: functional
SW-620 [19] = experiment: Induction of cell cycle arrest in human SW620 cells assessed as G1 phase cells at 5 uM after 48 hrs by PI-staining based flow cytometric analysis (reference value: 51.1 +/- 2.5%); format: functional
SW-620 [20] = experiment: Induction of apoptosis in human SW620 cells assessed as caspase8 activation at 10 uM after 24 to 48 hrs by caspase protease assay; format: functional, cell-based; method in brief: as §2
HeLa = experiment: Cytotoxicity against human HeLa cells after 72 hrs by MTT assay; format: functional, cell-based; details: Homo sapiens, HeLa, 72 h; method in brief: as §1
SW-620 [21] = experiment: Induction of cell cycle arrest in human SW620 cells assessed as subG1 phase cells at 5 uM after 24 hrs by PI-staining based flow cytometric analysis (reference value: 6.9 +/- 2.1%); format: functional
SW-620 [22] = experiment: Induction of cell cycle arrest in human SW620 cells assessed as S phase cells at 10 uM after 24 hrs by PI-staining based flow cytometric analysis (reference value: 38.3 +/- 0.4%); format: functional
SW-620 [23] = experiment: Induction of cell cycle arrest in human SW620 cells assessed as subG1 phase cells at 5 uM after 24 hrs by PI-staining based flow cytometric analysis (reference value: 18.1 +/- 3.8%); format: functional
SW-620 [24] = experiment: Induction of cell cycle arrest in human SW620 cells assessed as G2/M phase cells at 5 uM after 24 hrs by PI-staining based flow cytometric analysis (reference value: 9.3 +/- 2.6%); format: functional
SW-620 [25] = experiment: Induction of cell cycle arrest in human SW620 cells assessed as S phase cells at 5 uM after 24 hrs by PI-staining based flow cytometric analysis (reference value: 38.3 +/- 0.4%); format: functional
SW-620 [26] = experiment: Induction of cell cycle arrest in human SW620 cells assessed as G2/M phase cells at 10 uM after 48 hrs by PI-staining based flow cytometric analysis (reference value: 8.5 +/- 1.6%); format: functional
SW-620 [27] = experiment: Induction of cell cycle arrest in human SW620 cells assessed as subG1 phase cells at 5 uM after 48 hrs by PI-staining based flow cytometric analysis (reference value: 5.8 +/- 0.3%); format: functional
SW-620 [28] = experiment: Induction of cell cycle arrest in human SW620 cells assessed as S phase cells at 10 uM after 48 hrs by PI-staining based flow cytometric analysis (reference value: 41.6 +/- 0.3%); format: functional
SW-620 [29] = experiment: Induction of cell cycle arrest in human SW620 cells assessed as subG1 phase cells at 10 uM after 48 hrs by PI-staining based flow cytometric analysis (reference value: 5.8 +/- 0.3%); format: functional
SW-620 [30] = experiment: Induction of cell cycle arrest in human SW620 cells assessed as G1 phase cells at 10 uM after 24 hrs by PI-staining based flow cytometric analysis (reference value: 52.6 +/- 2.3%); format: functional
SW-620 [31] = experiment: Induction of cell cycle arrest in human SW620 cells assessed as G1 phase cells at 5 uM after 24 hrs by PI-staining based flow cytometric analysis (reference value: 52.6 +/- 2.3%); format: functional
SW-620 [32] = experiment: Induction of cell cycle arrest in human SW620 cells assessed as G1 phase cells at 10 uM after 48 hrs by PI-staining based flow cytometric analysis (reference value: 49.9 +/- 1.4%); format: functional
SW-620 [33] = experiment: Induction of cell cycle arrest in human SW620 cells assessed as S phase cells at 5 uM after 48 hrs by PI-staining based flow cytometric analysis (reference value: 41.6 +/- 0.3%); format: functional
SW-620 [34] = experiment: Induction of cell cycle arrest in human SW620 cells assessed as G1 phase cells at 5 uM after 48 hrs by PI-staining based flow cytometric analysis (reference value: 49.9 +/- 1.4%); format: functional
SW-620 [35] = experiment: Induction of cell cycle arrest in human SW620 cells assessed as subG1 phase cells at 10 uM after 24 hrs by PI-staining based flow cytometric analysis (reference value: 18.1 +/- 3.8%); format: functional
SW-620 [36] = experiment: Induction of cell cycle arrest in human SW620 cells assessed as G2/M phase cells at 10 uM after 24 hrs by PI-staining based flow cytometric analysis (reference value: 9.3 +/- 2.6%); format: functional
SW-620 [37] = experiment: Induction of cell cycle arrest in human SW620 cells assessed as G2/M phase cells at 5 uM after 48 hrs by PI-staining based flow cytometric analysis (reference value: 8.5 +/- 1.6%); format: functional

## Cl.O=C(Nc1ccc(C2=NCCN2)cc1)c1cc2ccccc2o1
SW-620 [1]
  Activity: Dose-dependent effect
  IC50: 6.4 µM
SW-620 [2]
  Activity: inactive
SW-620 [3]
  Activity: 10.5%
WI-38
  IC50: 23.3 µM
MCF7
  IC50: 26.2 µM
SW-620 [4]
  Activity: 43.9%
SW-620 [5]
  Activity: 13.5%
SW-620 [6]
  Activity: 8.2%
SW-620 [7]
  Activity: 40.7%
SW-620 [8]
  Activity: 45.7%
SW-620 [9]
  Activity: 4.9%
SW-620 [10]
  Activity: 8.3%
SW-620 [11]
  Activity: Active
SW-620 [12]
  Activity: 42.6%
SK-BR-3
  IC50: 40.5 µM
SW-620 [13]
  Activity: 46.9%
SW-620 [14]
  Activity: 40.9%
MIA PaCa-2
  IC50: 31.5 µM
SW-620 [15]
  Activity: inactive
SW-620 [16]
  Activity: 43.4%
SW-620 [17]
  Activity: 10.4%
SW-620 [18]
  Activity: 12.7%
SW-620 [19]
  Activity: 46.8%
SW-620 [20]
  Activity: inactive
HeLa
  IC50: 27.5 µM
SW-620 [21]
  Activity: 7.1%

## CC(=O)Nc1ccc(NC(=O)c2cc3ccccc3o2)cn1
SW-620 [1]
  IC50: 1.1 µM
SW-620 [22]
  Activity: 31.4%
SW-620 [2]
  Activity: Active
WI-38
  IC50: 0.4 µM
MCF7
  IC50: 7.6 µM
SW-620 [23]
  Activity: 18.1%
SW-620 [24]
  Activity: 10.7%
SW-620 [25]
  Activity: 42.6%
SW-620 [26]
  Activity: 9.5%
SW-620 [27]
  Activity: 4.7%
SW-620 [28]
  Activity: 45.4%
SW-620 [29]
  Activity: 4.3%
SK-BR-3
  IC50: 59.8 µM
SW-620 [30]
  Activity: 43.5%
SW-620 [31]
  Activity: 46.8%
MIA PaCa-2
  IC50: 3.1 µM
SW-620 [15]
  Activity: Active
SW-620 [32]
  Activity: 45.2%
SW-620 [33]
  Activity: 44.9%
SW-620 [34]
  Activity: 43.9%
SW-620 [35]
  Activity: 18.2%
SW-620 [36]
  Activity: 25.3%
SW-620 [37]
  Activity: 11.2%
HeLa
  IC50: 0.9 µM
